esBAF inh – inhibitors of esBAF chromatin remodeling in mouse ES cells; Bmi1-luciferase knock-in reporter, 24 h; 100% = twice the neutral-well signal; reporter increase, % at 12.5 µM; 350,000 tested, 2% active; in the data active = activation above about 40%; inconclusive = no clear call, values can overlap the other calls;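 also: a rise in the Bmi1 reporter signal indicates esBAF inhibition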
XiGFP reactiv – reactivates the inactive X chromosome in mouse fibroblasts; XiGFP mouse fibroblasts, % GFP-positive cells imaging, 3 d; cells co-treated with 5-aza-dC sensitizer; scaled so ellipticine positive control = 100%; activation, % at 7.58 µM; 360,000 tested, 0.055% active;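 active = mean normalized replicate activation at least 10% and every replicate at or above 10%; inconclusive = only one of the two criteria met; inactive = mean below 10% and not all replicates reach 10%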
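System: XiGFP fibroblasts, SV40-immortalized. Medium: DMEM plus 5-aza-dC sensitizer. Doses: single point. Timing: 3 d treatment, 15 min room-temperature fixation. Control set: ellipticine 6 µM.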
MITF TRPM1 HTS – increases MITF-driven TRPM1 promoter luciferase signal | SK-MEL-5 TRPM1-promoter luciferase, 24 h; % of positive control, neutral wells = 0 | 300,000 tested, 0.75% active | activation, % at 12.5 µM | AID 588334;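 active = mean activation of at least 80% with every replicate also reaching 80%; inconclusive = mean reaches 80% but some replicate falls short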
Wnt act – activators of Wnt/beta-catenin signaling | Wnt/beta-catenin reporter cell assay, activator, plate reader | activation, % at 9.35 µM | 300,000 tested, 1.2% active | AID 743398; in the data active = activation above about 30%, passing the limit was not always enough; inconclusive = no clear call, values can overlap the other calls
CASP6 VEID inh – inhibitors of human caspase-6 | inhibition, % at 12.5 µM | purified caspase-6, Z-VEID-R110 cleavage fluorescence | AID 686996 | 350,000 tested, 0.53% active | P55212;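 active = mean inhibition across replicates at least about 35%, with every replicate also reaching that limit, limit read from the data; inconclusive = only one of the two criteria met; inactive = neither criterion met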
Target sequence (P55212 24-179 limits assumed): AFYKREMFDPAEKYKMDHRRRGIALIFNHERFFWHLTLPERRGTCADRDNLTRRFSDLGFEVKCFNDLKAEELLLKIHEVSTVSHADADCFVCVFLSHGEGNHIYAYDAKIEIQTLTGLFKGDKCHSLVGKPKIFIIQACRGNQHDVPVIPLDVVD
Target sequence (P55212 194-293 limits assumed): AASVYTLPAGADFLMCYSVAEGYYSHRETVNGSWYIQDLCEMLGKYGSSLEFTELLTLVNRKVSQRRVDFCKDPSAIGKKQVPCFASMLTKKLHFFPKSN
NSD2 inh – NSD2 (human) methyltransferase inhibition. 310,000 tested, 0.54% active. NSD2 peptide methylation, AlphaScreen, 120 min. AID 743445. O96028. inhibition, % at 12.5 µM; in the data active = inhibition above about 50%
A number is an active result; i = inactive; ? = inconclusive; nt = not tested or not shown. In the library only some 3% were active in any assay of this set; here they are far more common.

SMILES	esBAF inh	XiGFP reactiv	MITF TRPM1 HTS	Wnt act	CASP6 VEID inh	NSD2 inh
COc1ccc2c3c([nH]c2c1)[C@@H](CO)N(Cc1cccnc1)CC31CN(C(=O)CN(C)C)C1	nt	i	nt	nt	i	nt
Cc1cc(C)n2ncc(/C(N)=N/OC(=O)c3ccccc3F)c2n1	nt	i	?	37.8	i	i
CCOCCCN(C(=O)c1snc(C(N)=O)c1N)C(C(=O)NCCC(C)C)c1ccc(C)cc1 (centres undefined)	nt	nt	nt	nt	nt	i
C[C@H](CO)N1C[C@H](C)[C@H](CN(C)C(=O)Nc2ccccc2)Oc2ccc(NC(=O)CCCCCC(=O)Nc3ccccc3N)cc2C1=O	nt	i	nt	nt	i	nt
C[C@@H]1CN([C@@H](C)CO)C(=O)CCCn2cc(nn2)CO[C@H]1CN(C)C	i	i	nt	nt	nt	nt
O=C(CN1CCOCC1)NCC[C@@H]1CC[C@H](NC(=O)Nc2ccc(C(F)(F)F)cc2)[C@H](CO)O1	i	i	nt	nt	i	nt
CC(=O)c1cccc(NC(=O)COC(=O)c2ccccc2C)c1	44.3	i	96.9	i	i	i
O=C(Nc1cc(-c2ccccc2)cs1)c1ccco1	67	i	110	44	i	nt
CO[C@H]1CN(C)C(=O)c2ccc(NC(C)=O)cc2OC[C@H](C)N(C(=O)c2ccc(F)cc2)C[C@H]1C	i	i	nt	nt	i	nt
CC1(C)CC(=O)c2cnc(N3CCN(c4ccccc4)CC3)nc2C1	i	nt	i	nt	nt	i
N#Cc1cc2c(nc1SCC(=O)O)CCCC2	nt	nt	i	nt	nt	i
CCC(C)NC(=O)c1cc(-c2ccccc2O)on1 (centres undefined)	57	i	nt	i	i	nt
CC(C)c1ccc(C(=O)N2CCCC(c3cc(C(=O)Nc4ccccc4Cl)no3)C2)cc1 (centres undefined)	i	i	nt	i	57.4	i
O=c1c(O)c(-c2ccc(O)c(O)c2)oc2cc(O)ccc12	i	nt	i	i	65	nt
CC(=O)Nc1ccc(S(=O)(=O)C(C#N)c2nc3ccccc3nc2NCCCO)cc1 (centres undefined)	i	i	i	i	i	i
CO[C@@H]1CN(C)C(=O)c2ccc(NC(=O)c3cccc(F)c3)cc2OC[C@@H](C)N(C)C[C@@H]1C	i	i	nt	nt	nt	nt
COc1ccc(S(=O)(=O)N[C@@H]2CC[C@@H](CC(=O)N3CCN(c4ccccc4)CC3)O[C@H]2CO)cc1	i	i	nt	nt	i	nt
CSc1nc2ccc(NC(=O)C3CCCO3)cc2s1 (centres undefined)	i	nt	?	49	nt	nt
C[C@H](CO)N1C[C@H](C)[C@H](CN(C)C(=O)c2ccccc2F)Oc2cc(-c3ccccc3)ccc2S1(=O)=O	i	i	nt	nt	nt	nt
CCn1ccc(C(=O)Nc2ccccc2Cl)n1	nt	i	84.7	nt	i	i
O=C(NCC[C@@H]1CC[C@@H](NS(=O)(=O)c2ccccc2)[C@@H](CO)O1)c1ccc2c(c1)OCO2	i	i	nt	nt	i	nt
Oc1cccc(/C=C/c2ccc3cccc(O)c3n2)c1	i	i	i	39.6	i	i
c1ccc2c(Nc3nnc(-c4ccncc4)s3)cccc2c1	55	nt	?	nt	nt	i
Cc1cc(NC(=O)CSc2nc3c(cc2C#N)CCC3)no1	i	i	i	34	i	i
CN(/N=C/c1ccncc1)C1=NCCN1	i	i	i	i	i	i
SMILES	esBAF inh	XiGFP reactiv	MITF TRPM1 HTS	Wnt act	CASP6 VEID inh	NSD2 inh
Cc1cc(=O)[nH]c(SCC(=O)c2ccc(Cl)cc2)n1	nt	nt	nt	nt	nt	i
O=C(/C=C/c1ccccc1)Nc1cccc(C(=O)NCCc2ccccc2)c1	62	i	?	i	i	nt
O=C(O)c1ccc(NC2=C/C(=N/S(=O)(=O)c3cccs3)c3ccccc3C2=O)cc1	i	i	nt	i	99.6	nt
CCCc1cn(CC[C@H]2CC[C@@H](NC(=O)C3CCCC3)[C@@H](CO)O2)nn1	i	i	nt	nt	i	nt
CCN(C(=O)c1ccco1)c1nc(-c2ccc(OC)cc2)cs1	81.2	i	nt	i	i	i
Cc1ccc(NC(=O)c2cc(-c3cccc(O)c3)on2)cc1C	49.0	i	i	i	i	nt
O=C(Cc1ccccn1)NCC[C@@H]1CC[C@H](NC(=O)c2ccccc2F)[C@@H](CO)O1	i	i	nt	nt	i	nt
O=C(Nc1ccc2c(c1)OCCO2)c1cc(F)c(F)cc1Cl	i	i	?	i	i	i
CCCN1[C@H](C(=O)OC)[C@@H](CO)[C@@H]2Cn3c(ccc(-c4ccc(F)cc4)c3=O)[C@@H]21	i	i	nt	nt	i	nt
CCCC#Cc1ccc([C@@H]2[C@@H](CO)N3C(=O)CN(C(=O)c4ccc(F)cc4)C[C@H]23)cc1	nt	i	nt	nt	i	nt
CCNC(=O)Nc1ccc2c(c1)C(=O)N(C)[C@H]1CC[C@@H](CC(=O)NCCOC)O[C@@H]1CO2	i	i	nt	nt	nt	nt
S=C(c1ccc(-c2ccc(Br)cc2)o1)N1CCOCC1	nt	i	nt	52.6	i	i
c1csc(-c2nc3ccccc3s2)c1	47	i	i	i	i	i
CC(C)C(=O)Nc1ccc(-c2nc3ncccc3o2)cc1	i	i	nt	37.4	i	i
COc1ccc(CC(=O)N2CCc3ccccc3C2)cc1	i	i	i	i	i	i
O=C(Nc1ccc2c(c1)OCO2)c1cnccn1	nt	i	i	i	i	i
c1ccc(NCCc2ccccn2)cc1	46	i	i	i	i	i
COc1ccc(Cl)cc1-c1nc(N)nc(N(C)C)n1	nt	i	i	i	nt	i
CC(C)CC#Cc1ccc([C@@H]2[C@@H](CO)N3CCCCN(C(=O)c4ccc5c(c4)OCO5)C[C@H]23)cc1	nt	i	nt	nt	i	nt
CSc1nc2ccc(NC(=O)c3ccc(Cl)s3)cc2s1	50	i	nt	i	i	nt
CN1CCN(C(=O)c2cc(Cl)cc(Cl)c2)CC1	i	i	nt	i	65	i
CO[C@@H]1CN(C)C(=O)c2ccc(NC(=O)Nc3cccc(F)c3)cc2OC[C@@H](C)N(C(C)=O)C[C@H]1C	i	i	nt	nt	nt	nt
Nc1nc(-c2ccc(Oc3ccccc3)cc2)cs1	67.9	i	nt	i	i	i
Cc1ccc(S(=O)(=O)N[C@@H]2CC[C@@H](CCNC(=O)c3ccccc3F)O[C@@H]2CO)cc1	i	i	nt	nt	i	nt
Cc1nn(-c2ccccc2)cc1C(=S)Nc1ccccc1	48.7	i	i	i	i	i
SMILES	esBAF inh	XiGFP reactiv	MITF TRPM1 HTS	Wnt act	CASP6 VEID inh	NSD2 inh
CN1C(=O)c2cc(NC(=O)C3CC3)ccc2OC[C@H]2O[C@@H](CC(=O)NCCN3CCCC3)CC[C@H]21	i	i	nt	nt	i	nt
COc1ccc(-c2csc(N(CC(C)C)C(=O)c3ccco3)n2)cc1	i	i	i	i	i	i
O=c1[nH]cnc2c1nnn2C1OC(CO)C(O)C1O (centres undefined)	71	nt	nt	i	i	nt
Cc1onc(-c2ccc3c(c2)OCO3)c1-c1ccc2[nH]ccc2c1	i	i	i	i	i	nt
Nc1ccc2cn[nH]c2c1	i	i	i	i	44	nt
COc1cccc(S(=O)(=O)N[C@H]2C=C[C@H](CC(=O)NCc3ccncc3)O[C@H]2CO)c1	nt	i	nt	nt	i	nt
COc1cccc(NC(=O)c2cccc(OC)c2OC)c1	i	nt	nt	i	nt	i
COc1ccc(OC(=O)N(C)C[C@H]2OCc3cn(nn3)CCCC(=O)N([C@@H](C)CO)C[C@H]2C)cc1	i	i	nt	nt	i	nt
Brc1ccc(-c2nnc(-c3ccco3)o2)cc1	60	nt	?	nt	nt	i

Assay outcomes deposited in PubChem by Broad Institute.
